1 compound from ChEMBL document CHEMBL5661979, “Pharmacological inhibition of BMK1 suppresses tumor growth through promyelocytic leukemia protein” (Cancer Cell, 2010) can be followed below.

The target of experiment [1] is Serine/threonine-protein kinase Nek9 (Homo sapiens, UniProt Q8TD19). In words: Inhibition of NEK9 in human HeLa cells lysate pre incubated for 15 mins followed by ADP acyl phosphate probe addition and measured after 10 mins by LC-MS/MS analysis. In kind it is subcellular.
The target in the next experiment is RPS6KA1/RPS6KA2/RPS6KA3 (Homo sapiens, UniProt P51812+Q15349+Q15418). In words: Inhibition of RSK1/2/3 in human HeLa cells lysate at 50 uM pre incubated for 15 mins followed by ATP acyl phosphate probe addition and measured after 10 mins by LC-MS/MS analysis relative to control. In kind it is subcellular. Particulars: time 25.0 min.
The target in experiment [2] is Ribosomal protein S6 kinase alpha-3 (Homo sapiens, UniProt P51812). Put plainly: Inhibition of RSK2 domain 1 active form in human HeLa cells lysate at 50 uM pre incubated for 15 mins followed by ATP acyl phosphate probe addition and measured after 10 mins by LC-MS/MS analysis relative to control. Format: subcellular. As to conditions: time 25.0 min.
Ribosomal protein S6 kinase alpha-3, sequence (P51812 whole entry, the tested form may be a part): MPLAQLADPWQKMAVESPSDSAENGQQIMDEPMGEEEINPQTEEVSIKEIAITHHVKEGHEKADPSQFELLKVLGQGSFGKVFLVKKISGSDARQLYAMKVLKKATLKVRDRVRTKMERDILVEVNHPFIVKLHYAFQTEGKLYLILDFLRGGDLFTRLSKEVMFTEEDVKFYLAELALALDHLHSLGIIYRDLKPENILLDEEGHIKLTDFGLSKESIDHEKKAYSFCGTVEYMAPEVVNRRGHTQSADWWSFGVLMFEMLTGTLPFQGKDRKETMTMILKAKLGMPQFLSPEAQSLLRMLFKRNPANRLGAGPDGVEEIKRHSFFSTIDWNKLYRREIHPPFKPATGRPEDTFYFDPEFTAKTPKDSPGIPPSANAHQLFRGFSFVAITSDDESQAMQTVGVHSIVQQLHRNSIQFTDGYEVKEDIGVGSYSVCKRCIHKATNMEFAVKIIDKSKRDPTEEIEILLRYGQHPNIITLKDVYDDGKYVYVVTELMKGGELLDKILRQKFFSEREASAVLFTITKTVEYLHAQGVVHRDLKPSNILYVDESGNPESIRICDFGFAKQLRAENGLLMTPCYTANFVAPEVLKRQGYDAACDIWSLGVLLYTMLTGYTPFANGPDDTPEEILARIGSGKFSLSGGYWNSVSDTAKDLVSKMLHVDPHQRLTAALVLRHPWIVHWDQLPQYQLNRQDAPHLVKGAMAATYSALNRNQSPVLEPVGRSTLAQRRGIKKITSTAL
Experiment [3] concerns the target Phosphatidylinositol 3-kinase catalytic subunit type 3 (Homo sapiens, UniProt Q8NEB9). In words: Inhibition of PIK3C3 in human HeLa cells lysate at 50 uM pre incubated for 15 mins followed by ATP acyl phosphate probe addition and measured after 10 mins by LC-MS/MS analysis relative to control. In kind it is subcellular. Particulars: time 25.0 min.
In experiment [4] the target is Mitogen-activated protein kinase kinase kinase 4 (Homo sapiens, UniProt Q9Y6R4). In words: Inhibition of MAP3K4 in human HeLa cells lysate pre incubated for 15 mins followed by ATP acyl phosphate probe addition and measured after 10 mins by LC-MS/MS analysis. In kind it is subcellular.
Experiment [5] deals with Tyrosine-protein kinase ABL1 (Homo sapiens), P00519 [F317I]. In words: Inhibition of ABL1 F317I mutant (unknown origin) assessed as remaining activity at 10 uM by ATP-competition binding assay relative to control.
A further experiment deals with HeLa. Put plainly: Antiproliferative activity against human HeLa cells assessed as reduction in cell viability at 5 uM after 48 hrs by MTT assay. Format: functional, cell-based. The procedure, abridged: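 HeLa cells were infected with empty adenovirus or adenovirus encoding dominant-negative BMK1(AEF). After 24 hr they were treated with or without 5 μM drug for 48 hr and read by MTT. % growth inhibition = (1 − MTT of group / MTT of Ad-EV-only cells) × 100. n = 3.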
On the technique in general: Tetrazolium assays rely on reduction of a dye to a coloured formazan, in cell work by metabolically active cells.

Experiment [6] deals with Dual specificity mitogen-activated protein kinase kinase; MEK1/2 (Homo sapiens, UniProt P36507+Q02750). Put plainly: Inhibition of MAP2K1/MAP2K2 in human HeLa cells lysate pre incubated for 15 mins followed by ATP acyl phosphate probe addition and measured after 10 mins by LC-MS/MS analysis. Format: subcellular.
Experiment [7] has as its target T1, Serine/threonine-protein kinase PLK1 (Homo sapiens, UniProt P53350). In words: Inhibition of PLK1 splice variant in human HeLa cells lysate at 50 uM pre incubated for 15 mins followed by ADP acyl phosphate probe addition and measured after 10 mins by LC-MS/MS analysis relative to control. In kind it is subcellular. As to conditions: time 25.0 min.
Experiment [8] concerns the target Interferon-induced, double-stranded RNA-activated protein kinase (Homo sapiens, UniProt P19525). In words: Inhibition of PKR in human HeLa cells lysate at 50 uM pre incubated for 15 mins followed by ATP acyl phosphate probe addition and measured after 10 mins by LC-MS/MS analysis relative to control. As to conditions: time 25.0 min. In kind it is subcellular.
The target of experiment [9] is Calcium/calmodulin-dependent protein kinase type II subunit delta (Homo sapiens, UniProt Q13557). Put plainly: Inhibition of CamK2d in human HeLa cells lysate at 2 uM pre incubated for 15 mins followed by ADP acyl phosphate probe addition and measured after 10 mins by LC-MS/MS analysis relative to control. In kind it is subcellular. Particulars: time 25.0 min.
Calcium/calmodulin-dependent protein kinase type II subunit delta, sequence (Q13557 whole entry): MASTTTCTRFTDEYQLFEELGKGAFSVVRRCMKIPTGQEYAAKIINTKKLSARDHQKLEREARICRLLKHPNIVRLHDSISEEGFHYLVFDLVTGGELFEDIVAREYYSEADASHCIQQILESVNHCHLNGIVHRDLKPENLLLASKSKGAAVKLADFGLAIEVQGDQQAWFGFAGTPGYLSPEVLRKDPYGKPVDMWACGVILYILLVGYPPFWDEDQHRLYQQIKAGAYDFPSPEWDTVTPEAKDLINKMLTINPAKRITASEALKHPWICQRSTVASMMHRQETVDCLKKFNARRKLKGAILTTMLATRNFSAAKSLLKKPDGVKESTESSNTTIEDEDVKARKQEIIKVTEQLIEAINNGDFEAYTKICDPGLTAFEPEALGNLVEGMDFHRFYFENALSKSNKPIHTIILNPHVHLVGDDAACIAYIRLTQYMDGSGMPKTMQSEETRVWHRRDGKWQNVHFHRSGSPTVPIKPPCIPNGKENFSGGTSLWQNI
The target of experiment [10] is Tyrosine-protein kinase ABL (Homo sapiens, UniProt P00519+P42684). Put plainly: Inhibition of ABL1/2 in human HeLa cells lysate at 2 uM pre incubated for 15 mins followed by ATP acyl phosphate probe addition and measured after 10 mins by LC-MS/MS analysis relative to control. Format: subcellular. Particulars: time 25.0 min. The gist of the method: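 HeLa cell lysates (5 mg/mL total protein) were preincubated with inhibitor at 0, 0.8, 2, 10 or 50 μM for 15 min. ATP or ADP acylphosphate probe was then added (5 μM final) for 10 min, and reactions were stopped with urea. Up to four fragment ions per kinase probe-peptide were quantified by targeted MS. % inhibition was taken relative to untreated lysate. Run in duplicate.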

Experiment [11] addresses Serine/threonine-protein kinase SMG1 (Homo sapiens, UniProt Q96Q15). In words: Inhibition of SMG1 in human HeLa cells lysate pre incubated for 15 mins followed by ATP acyl phosphate probe addition and measured after 10 mins by LC-MS/MS analysis. Format: subcellular.
Experiment [12] deals with T2, Dual specificity mitogen-activated protein kinase kinase 5 (Homo sapiens) (UniProt Q13163).
T2 sequence (whole entry): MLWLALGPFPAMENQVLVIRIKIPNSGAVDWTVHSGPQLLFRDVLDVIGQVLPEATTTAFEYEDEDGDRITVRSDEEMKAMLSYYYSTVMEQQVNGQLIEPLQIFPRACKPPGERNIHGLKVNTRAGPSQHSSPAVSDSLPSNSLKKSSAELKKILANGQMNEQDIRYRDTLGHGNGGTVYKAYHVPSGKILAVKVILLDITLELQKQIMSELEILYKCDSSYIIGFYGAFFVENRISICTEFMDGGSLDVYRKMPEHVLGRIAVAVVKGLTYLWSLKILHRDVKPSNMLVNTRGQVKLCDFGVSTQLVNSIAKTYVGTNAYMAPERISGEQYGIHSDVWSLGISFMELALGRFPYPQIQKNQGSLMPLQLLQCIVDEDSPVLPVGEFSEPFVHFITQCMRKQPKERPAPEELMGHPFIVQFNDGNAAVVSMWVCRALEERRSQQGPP
Put plainly: Inhibition of MAP2K5 in human HeLa cells lysate upto 50 uM pre incubated for 15 mins followed by ADP acyl phosphate probe addition and measured after 10 mins by LC-MS/MS analysis. Format: subcellular. As to conditions: time 25.0 min.

Experiment [13] concerns the target T1, Serine/threonine-protein kinase PLK1. In words: Inhibition of PLK1 in human HeLa cells lysate pre incubated for 15 mins followed by ADP acyl phosphate probe addition and measured after 10 mins by LC-MS/MS analysis. In kind it is subcellular.
For experiment [14], the target named is Interleukin-1 receptor-associated kinase 1 (Homo sapiens, UniProt P51617). Put plainly: Inhibition of IRAK1 in human HeLa cells lysate at 2 uM pre incubated for 15 mins followed by ATP acyl phosphate probe addition and measured after 10 mins by LC-MS/MS analysis relative to control. In kind it is subcellular. Particulars: time 25.0 min.
Interleukin-1 receptor-associated kinase 1, sequence (P51617 whole entry, looked up): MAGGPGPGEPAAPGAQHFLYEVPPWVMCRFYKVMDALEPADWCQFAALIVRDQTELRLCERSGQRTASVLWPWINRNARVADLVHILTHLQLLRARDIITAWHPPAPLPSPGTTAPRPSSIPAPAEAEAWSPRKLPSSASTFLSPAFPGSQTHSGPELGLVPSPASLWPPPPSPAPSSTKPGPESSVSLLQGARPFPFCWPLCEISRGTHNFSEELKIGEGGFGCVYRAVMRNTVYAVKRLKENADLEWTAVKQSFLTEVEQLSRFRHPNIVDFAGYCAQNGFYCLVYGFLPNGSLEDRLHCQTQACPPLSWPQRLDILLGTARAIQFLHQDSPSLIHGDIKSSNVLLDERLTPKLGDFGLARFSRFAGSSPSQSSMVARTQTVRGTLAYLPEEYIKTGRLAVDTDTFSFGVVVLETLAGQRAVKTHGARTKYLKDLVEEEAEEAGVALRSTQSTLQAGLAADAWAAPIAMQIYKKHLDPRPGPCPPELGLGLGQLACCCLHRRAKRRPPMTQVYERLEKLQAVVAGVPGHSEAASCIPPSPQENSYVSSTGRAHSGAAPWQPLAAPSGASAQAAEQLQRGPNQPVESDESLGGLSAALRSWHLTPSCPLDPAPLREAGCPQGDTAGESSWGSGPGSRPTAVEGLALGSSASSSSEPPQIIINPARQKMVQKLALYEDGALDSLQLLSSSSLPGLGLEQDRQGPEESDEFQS

Activity calls are given as the source filed them. The rule behind the calls is not given here.

A word on the IC50: it is the midpoint of a concentration-inhibition curve. Higher therefore signals lower potency. By inhibition is commonly meant the change of the read-out against control, counted positive when it falls.

T1 sequence (P53350 whole entry, canonical isoform): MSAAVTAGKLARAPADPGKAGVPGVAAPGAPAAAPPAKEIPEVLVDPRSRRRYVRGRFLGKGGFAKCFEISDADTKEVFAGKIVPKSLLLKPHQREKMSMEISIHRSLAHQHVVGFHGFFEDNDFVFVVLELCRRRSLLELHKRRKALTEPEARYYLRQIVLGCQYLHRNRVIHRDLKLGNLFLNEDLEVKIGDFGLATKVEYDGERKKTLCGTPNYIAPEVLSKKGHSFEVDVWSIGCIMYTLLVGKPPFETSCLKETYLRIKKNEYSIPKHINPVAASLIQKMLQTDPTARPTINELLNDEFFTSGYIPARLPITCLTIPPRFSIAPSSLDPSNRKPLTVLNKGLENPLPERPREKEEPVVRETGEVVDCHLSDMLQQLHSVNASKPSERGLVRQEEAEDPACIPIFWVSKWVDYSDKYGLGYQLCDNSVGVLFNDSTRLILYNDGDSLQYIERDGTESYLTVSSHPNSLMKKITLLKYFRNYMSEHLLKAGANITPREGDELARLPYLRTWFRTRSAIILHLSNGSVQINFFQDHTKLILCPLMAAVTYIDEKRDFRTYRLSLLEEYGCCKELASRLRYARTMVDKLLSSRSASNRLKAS
Serine/threonine-protein kinase Nek9, sequence (Q8TD19 whole entry): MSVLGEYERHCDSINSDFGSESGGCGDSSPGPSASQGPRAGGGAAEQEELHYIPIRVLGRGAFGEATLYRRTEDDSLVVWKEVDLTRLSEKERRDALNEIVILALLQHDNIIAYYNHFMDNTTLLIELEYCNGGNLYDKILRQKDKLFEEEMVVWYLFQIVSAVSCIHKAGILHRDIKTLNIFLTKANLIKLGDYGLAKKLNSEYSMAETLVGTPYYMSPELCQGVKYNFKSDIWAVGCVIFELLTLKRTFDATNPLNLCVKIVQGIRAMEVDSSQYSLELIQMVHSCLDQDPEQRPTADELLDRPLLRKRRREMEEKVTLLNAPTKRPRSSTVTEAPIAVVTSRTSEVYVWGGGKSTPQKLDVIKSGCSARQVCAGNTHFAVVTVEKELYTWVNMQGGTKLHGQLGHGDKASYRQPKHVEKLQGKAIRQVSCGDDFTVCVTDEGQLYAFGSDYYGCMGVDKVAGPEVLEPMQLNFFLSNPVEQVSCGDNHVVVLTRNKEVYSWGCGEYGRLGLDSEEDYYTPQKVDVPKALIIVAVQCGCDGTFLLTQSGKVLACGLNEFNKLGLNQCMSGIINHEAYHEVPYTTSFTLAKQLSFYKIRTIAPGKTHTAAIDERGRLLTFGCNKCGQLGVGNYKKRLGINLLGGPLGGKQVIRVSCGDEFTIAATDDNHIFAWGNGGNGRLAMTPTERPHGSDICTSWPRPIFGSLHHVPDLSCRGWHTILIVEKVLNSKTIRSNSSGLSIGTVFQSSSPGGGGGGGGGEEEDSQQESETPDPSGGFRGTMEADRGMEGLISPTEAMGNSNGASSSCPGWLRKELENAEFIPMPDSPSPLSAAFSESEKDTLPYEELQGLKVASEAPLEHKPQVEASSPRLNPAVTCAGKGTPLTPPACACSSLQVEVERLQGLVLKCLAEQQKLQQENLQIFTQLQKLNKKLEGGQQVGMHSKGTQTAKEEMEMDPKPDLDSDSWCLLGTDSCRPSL
Phosphatidylinositol 3-kinase catalytic subunit type 3, sequence (Q8NEB9 whole entry): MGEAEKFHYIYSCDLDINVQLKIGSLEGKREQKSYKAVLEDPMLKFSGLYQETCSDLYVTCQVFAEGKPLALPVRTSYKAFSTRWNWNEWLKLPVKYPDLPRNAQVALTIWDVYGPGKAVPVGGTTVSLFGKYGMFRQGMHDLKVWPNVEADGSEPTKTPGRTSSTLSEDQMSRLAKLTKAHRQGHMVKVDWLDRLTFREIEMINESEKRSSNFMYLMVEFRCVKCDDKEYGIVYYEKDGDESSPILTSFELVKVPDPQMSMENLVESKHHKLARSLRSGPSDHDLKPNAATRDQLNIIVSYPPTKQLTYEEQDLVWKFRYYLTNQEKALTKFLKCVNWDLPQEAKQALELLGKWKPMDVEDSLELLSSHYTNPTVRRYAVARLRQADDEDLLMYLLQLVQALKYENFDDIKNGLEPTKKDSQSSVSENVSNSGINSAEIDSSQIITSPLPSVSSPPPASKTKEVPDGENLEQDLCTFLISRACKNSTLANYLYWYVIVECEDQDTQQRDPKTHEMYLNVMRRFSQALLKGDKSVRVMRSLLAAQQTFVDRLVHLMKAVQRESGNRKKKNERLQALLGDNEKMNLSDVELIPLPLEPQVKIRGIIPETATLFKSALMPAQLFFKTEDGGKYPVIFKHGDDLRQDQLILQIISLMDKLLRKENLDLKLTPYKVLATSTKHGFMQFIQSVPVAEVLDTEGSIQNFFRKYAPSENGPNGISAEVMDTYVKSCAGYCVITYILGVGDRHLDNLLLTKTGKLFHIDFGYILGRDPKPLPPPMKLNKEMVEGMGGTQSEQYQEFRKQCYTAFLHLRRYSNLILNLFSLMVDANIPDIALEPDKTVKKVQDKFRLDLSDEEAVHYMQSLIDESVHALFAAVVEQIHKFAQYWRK
Interferon-induced, double-stranded RNA-activated protein kinase, sequence (P19525 whole entry): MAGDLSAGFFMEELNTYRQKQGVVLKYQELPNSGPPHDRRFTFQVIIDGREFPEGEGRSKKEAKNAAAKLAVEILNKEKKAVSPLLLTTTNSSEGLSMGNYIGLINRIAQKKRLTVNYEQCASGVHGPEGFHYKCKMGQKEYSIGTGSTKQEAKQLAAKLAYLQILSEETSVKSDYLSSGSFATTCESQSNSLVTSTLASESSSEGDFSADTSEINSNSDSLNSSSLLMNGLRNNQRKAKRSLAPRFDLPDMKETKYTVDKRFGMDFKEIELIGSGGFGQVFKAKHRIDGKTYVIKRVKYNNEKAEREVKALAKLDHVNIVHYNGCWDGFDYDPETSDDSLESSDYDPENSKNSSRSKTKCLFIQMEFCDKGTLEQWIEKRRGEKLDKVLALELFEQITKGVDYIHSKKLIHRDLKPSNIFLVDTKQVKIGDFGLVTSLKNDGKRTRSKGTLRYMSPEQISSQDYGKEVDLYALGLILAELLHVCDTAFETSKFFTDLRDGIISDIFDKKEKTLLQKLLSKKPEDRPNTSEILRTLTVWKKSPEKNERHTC

Consider `CCOc1cc(N2CCC(O)CC2)ccc1Nc1ncc2c(n1)N(C)c1ccccc1C(=O)N2C`, for which the half-inhibitory concentration (IC50) in [1], in experiment [4], in [6], in [11] and in [13] was over 50 µM each time. In addition, the inhibition against RPS6KA1/RPS6KA2/RPS6KA3 was 0.9%; in experiment [2] it was 11.5%; in experiment [3], 19.3%; in [7] it was 13.3%; in experiment [8], -8.3%; in [9] it was -6.5%. Moreover, the inhibition in experiment [10] was found to be 11.5%; in [14] it was 2.6%. For the same compound, the Activity in [5] was 30%. Besides, in the experiment on HeLa, the result was Active. For the same compound, in experiment [12], the inhibition result was “inactive”.
